Test results published in ChEMBL document CHEMBL5104181, “Development of Hydrogen Sulfide-Releasing Carbonic Anhydrases IX- and XII-Selective Inhibitors with Enhanced Antihyperalgesic Action in a Rat Model of Arthritis” (J Med Chem, 2022).
Activity calls are given as the source filed them. No cut-off for these calls is given here.

Assays:
[1] = Toxicity in Sprague-Dawley rat model of complete freund's adjuvant-induced arthritis assessed as effect on behavioral parameters at 30 mg/kg, po measured for 24 hrs by Irwin test; assay type: organism-based; settings: in vivo
How it was run: (§1)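 Single oral 30 mg/kg dose (1% CMC suspension) in CFA-arthritic Sprague Dawley rats; animals observed 24 h. Irwin screen in individual transparent cage scoring 26 autonomic, behavioral and neurological parameters; some signs recorded as present/absent, skin colour qualitatively, others semiquantitatively on observer scales (0 to +4, −4 to 0, or −4 to +4).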

Rattus norvegicus [2] = experiment: (§2) Antinociceptive activity against complete freund's adjuvant-induced arthritic Sprague-Dawley rat model assessed as increase in weight tolerated on ipsilateral paw at 10 to 30 mg/kg, po administered as single dose starting from day 14 post CFA injection and measured after 15 to 45 mins by Paw pressure test; assay type: functional, organism-based; settings: dose 10-30 mg/kg, time lower 15.0 min, time upper […]
[3] = Toxicity in Sprague-Dawley rat model of complete freund's adjuvant-induced arthritis assessed as effect on neurological parameters at 30 mg/kg, po measured for 24 hrs by Irwin test; assay type: organism-based; settings: in vivo; how it was run: as §1
Rattus norvegicus [4] = experiment: as §2, with “reduction” for “increase”, “mechanical hyperalgesia induced hypersensitivity” for “weight tolerated on ipsilateral paw”, “upto 75” for “after 15 to 45”; assay type: functional, organism-based; settings: dose 10-30 mg/kg
Liver [5] = experiment: Induction of H2S release in rat liver microsomes at 150 uM incubated for 90 mins by methylene blue based UV-Vis spectrophotometer analysis; assay type: functional; settings: Homogenate, in the assay text read “rat liver homogenate” for “rat liver microsomes”
How it was run: (§3)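 Rat liver homogenized 1/20 w/v in ice-cold 50 mM potassium phosphate pH 7.4, diluted further 1:10; compound 150 μM final (30 mM DMSO stock) in airtight vials at 37 °C, 0–90 min. H2S trapped with zinc acetate, proteins precipitated with TCA, then N,N-dimethyl-p-phenylenediamine/FeCl3; methylene blue A667 after 30 min at 25 °C; Na2S calibration 1–250 μM; compound-free baseline; triplicate.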

[6] = Toxicity in Sprague-Dawley rat model of complete freund's adjuvant-induced arthritis assessed as effect on autonomical parameters at 30 mg/kg, po measured for 24 hrs by Irwin test; assay type: organism-based; settings: in vivo; how it was run: as §1
Carbonic anhydrase 12 = Carbonic anhydrase 12 (Homo sapiens, UniProt O43570); experiment: Inhibition of recombinant human CA12 pre-incubated for 15 mins by phenol red dye based stopped flow CO2 hydration assay
Carbonic anhydrase 9 = Carbonic anhydrase 9 (Homo sapiens, UniProt Q16790); experiment: Inhibition of recombinant human CA9 pre-incubated for 15 mins by phenol red dye based stopped flow CO2 hydration assay
Liver [7] = experiment: Induction of H2S release in rat liver microsomes assessed as half life of H2S release at 150 uM incubated for 90 mins by methylene blue based UV-Vis spectrophotometer analysis; assay type: functional; settings: Homogenate, in the assay text read “rat liver homogenate” for “rat liver microsomes”; how it was run: as §3
Liver [8] = experiment: Induction of H2S release in rat liver microsomes assessed as Cmax of H2S release at 150 uM measured after 90 mins by methylene blue based UV-Vis spectrophotometer analysis; assay type: functional; settings: Homogenate, in the assay text read “rat liver homogenate” for “rat liver microsomes”; how it was run: as §3
Carbonic anhydrase 1 = Carbonic anhydrase 1 (Homo sapiens, UniProt P00915); experiment: Inhibition of recombinant human CA1 pre-incubated for 15 mins by phenol red dye based stopped flow CO2 hydration assay
Rattus norvegicus [9] = experiment: (§4) Antinociceptive activity against complete freund's adjuvant-induced arthritic Sprague-Dawley rat model assessed as reduction in spontaneous pain by measuring difference in weight tolerance on contralateral and ipsilateral paw administered orally as single dose starting from day 14 post CFA injection and measured after 30 to 45 mins by Incapacitance test; assay type: functional, organism-based; settings: dose 1-30 mg/kg, route po, time lower 30.0 min, time upper […], DDE = dose-dependent effect
How it was run: (§5)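 Sprague Dawley rats 200–250 g, CFA 50 μL intra-articular into left tibiotarsal joint on day 0 (saline controls). On day 14, single oral dose in 1% CMC (hybrids 1, 10, 30 mg/kg; single agents 13.23 or 17.71 mg/kg). Incapacitance apparatus, rats on hind paws on 65° inclined plane; Δ weight = contralateral minus ipsilateral load over time; 8 rats, two experimental sets, mean (SEM).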

Carbonic anhydrase 2 = Carbonic anhydrase 2 (Homo sapiens, UniProt P00918); experiment: Inhibition of recombinant human CA2 pre-incubated for 15 mins by phenol red dye based stopped flow CO2 hydration assay
Carbonic anhydrase 4 = Carbonic anhydrase 4 (Homo sapiens, UniProt P22748); experiment: Inhibition of recombinant human CA4 pre-incubated for 15 mins by phenol red dye based stopped flow CO2 hydration assay
Rattus norvegicus [10] = experiment: as §4, with “paw at 10 mg/kg, po” for “paw”, “administered” for “administered orally”, “upto 75” for “after 30 to 45”; assay type: functional, organism-based; how it was run: as §5
Rattus norvegicus [11] = experiment: as §2, with “13.23” for “10 to 30”; assay type: functional, organism-based; settings: time lower 15.0 min, time upper […]
Rattus norvegicus [12] = experiment: as §4, with “paw at 13.23 mg/kg, po” for “paw”, “administered” for “administered orally”, “after 15 to” for “after”, “30” for “30 to 45”; assay type: functional, organism-based; settings: time 15-30 min; how it was run: as §5
Liver [13] = experiment: Induction of H2S release in rat liver microsomes assessed as Cmax of H2S release at 150 uM measured after 20 mins by methylene blue based UV-Vis spectrophotometer analysis; assay type: functional; settings: Homogenate, in the assay text read “rat liver homogenate” for “rat liver microsomes”; how it was run: as §3
Rattus norvegicus [14] = experiment: Antinociceptive activity against complete freund's adjuvant-induced arthritic Sprague-Dawley rat model assessed as reduction in mechanical hyperalgesia induced hypersensitivity administered orally as single dose starting from day 14 post CFA injection and measured upto 75 mins by Paw pressure test; assay type: functional, organism-based; settings: dose 1-30 mg/kg, route po, DDE = dose-dependent effect

Sequence of Carbonic anhydrase 1 (P00915 whole entry): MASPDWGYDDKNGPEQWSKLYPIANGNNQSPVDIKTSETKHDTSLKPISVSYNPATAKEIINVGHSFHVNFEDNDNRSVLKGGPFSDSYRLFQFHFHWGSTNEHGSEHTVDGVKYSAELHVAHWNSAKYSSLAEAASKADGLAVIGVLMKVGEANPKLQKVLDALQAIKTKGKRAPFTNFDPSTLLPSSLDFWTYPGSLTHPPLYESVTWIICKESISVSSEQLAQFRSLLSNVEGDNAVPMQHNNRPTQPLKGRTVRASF
Sequence of Carbonic anhydrase 4 (P22748 whole entry): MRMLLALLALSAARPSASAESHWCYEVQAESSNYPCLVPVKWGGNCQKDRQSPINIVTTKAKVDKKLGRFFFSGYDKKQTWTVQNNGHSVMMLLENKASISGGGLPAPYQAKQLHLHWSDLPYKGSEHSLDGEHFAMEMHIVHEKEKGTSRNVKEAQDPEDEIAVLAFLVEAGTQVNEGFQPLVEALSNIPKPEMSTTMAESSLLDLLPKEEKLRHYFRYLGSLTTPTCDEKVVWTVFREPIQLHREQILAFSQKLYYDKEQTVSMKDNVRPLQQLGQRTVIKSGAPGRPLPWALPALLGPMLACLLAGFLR
Sequence of Carbonic anhydrase 12 (O43570 whole entry): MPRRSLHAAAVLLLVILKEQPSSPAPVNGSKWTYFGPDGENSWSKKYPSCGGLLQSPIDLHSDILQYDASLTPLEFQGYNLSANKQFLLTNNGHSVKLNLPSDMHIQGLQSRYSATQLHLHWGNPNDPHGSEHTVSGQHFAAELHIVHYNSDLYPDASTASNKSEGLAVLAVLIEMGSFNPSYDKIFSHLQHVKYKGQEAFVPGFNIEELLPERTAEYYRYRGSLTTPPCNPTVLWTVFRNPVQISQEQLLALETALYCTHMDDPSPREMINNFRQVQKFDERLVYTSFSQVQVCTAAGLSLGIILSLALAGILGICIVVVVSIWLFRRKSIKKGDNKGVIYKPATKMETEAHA

SMILES | Ki (Carbonic anhydrase 12) [nM] | Ki (Carbonic anhydrase 9) [nM] | Ki (Carbonic anhydrase 1) [nM] | Ki (Carbonic anhydrase 2) [nM] | Ki (Carbonic anhydrase 4) [nM] | Activity [1] | Activity (Rattus norvegicus [2]) | Activity [3] | Activity (Rattus norvegicus [4]) | Activity (Liver [5]) | Activity [6] | T1/2 (Liver [7]) [min] | Cmax (Liver [8]) [µM] | Activity (Rattus norvegicus [9]) | Activity (Rattus norvegicus [10]) | Activity (Rattus norvegicus [11]) | Activity (Rattus norvegicus [12]) | Cmax (Liver [13]) [µM] | Activity (Rattus norvegicus [14])
NS(=O)(=O)c1ccc(CCN(Cc2csc3ccccc23)C(=O)c2ccc(-c3cssc3=S)cc2)cc1 | 8 | 2.4 | > 10000 | 2480 | 48 | Non-Toxic | Active | Non-Toxic | Active | Active | Non-Toxic | 4.3 | 7.9 | Dde | – | – | – | – | –
NS(=O)(=O)c1ccc(CCN(Cc2cccc3ccccc23)C(=O)c2ccc(-c3cssc3=S)cc2)cc1 | 7 | 15.6 | > 10000 | 4460 | 244 | Non-Toxic | Active | Non-Toxic | Active | Active | Non-Toxic | 4.3 | 7.9 | – | Active | – | – | – | –
NS(=O)(=O)c1ccc(CCN(Cc2ccc(F)cc2)C(=O)c2ccc(-c3cssc3=S)cc2)cc1 | 65.3 | 46.3 | 5320 | 600 | > 10000 | – | – | – | – | – | – | – | – | – | – | – | – | – | –
O=C(O)c1ccc(-c2cssc2=S)cc1 | – | – | – | – | – | – | – | – | – | Active | – | 3.1 | – | – | – | Active | Active | 12.1 | –
COc1ccc(CN(CCc2ccc(S(N)(=O)=O)cc2)C(=O)c2ccc(-c3cssc3=S)cc2)cc1OC | 8.9 | 18.6 | – | 218 | 293 | – | – | – | – | – | – | – | – | – | – | – | – | – | –
NS(=O)(=O)c1ccc(CCN(CCc2ccccc2)C(=O)c2ccc(-c3cssc3=S)cc2)cc1 | 9.6 | 126 | 4390 | 661 | 243 | – | – | – | – | – | – | – | – | – | – | – | – | – | –
NS(=O)(=O)c1ccc(CCNCc2cccc3ccccc23)cc1 | – | 45.3 | – | – | – | – | – | – | – | – | – | – | – | – | – | – | – | – | –
N#CCCN(CCc1ccc(S(N)(=O)=O)cc1)C(=O)c1ccc(-c2cssc2=S)cc1 | 9.1 | 28.7 | 429 | 60.4 | 523 | – | – | – | – | – | – | – | – | – | – | – | – | – | –

Further lines, with some results ahead:

Ki (Carbonic anhydrase 12) [nM] | Ki (Carbonic anhydrase 9) [nM] | Ki (Carbonic anhydrase 1) [nM] | Ki (Carbonic anhydrase 2) [nM] | Ki (Carbonic anhydrase 4) [nM] | SMILES | Activity [1] | Activity (Rattus norvegicus [2]) | Activity [3] | Activity (Rattus norvegicus [4]) | Activity (Liver [5]) | Activity [6] | T1/2 (Liver [7]) [min] | Cmax (Liver [8]) [µM] | Activity (Rattus norvegicus [9]) | Activity (Rattus norvegicus [10]) | Activity (Rattus norvegicus [11]) | Activity (Rattus norvegicus [12]) | Cmax (Liver [13]) [µM] | Activity (Rattus norvegicus [14])
8.4 | 46.2 | 7210 | 9650 | 404 | CSc1ccc(CN(CCc2ccc(S(N)(=O)=O)cc2)C(=O)c2ccc(-c3cssc3=S)cc2)cc1 | Non-Toxic | Active | Non-Toxic | Active | Active | Non-Toxic | 4.3 | 7.9 | Dde | – | – | – | – | –
9.5 | 22.7 | 4260 | 995 | 3410 | CN(C)c1ccc(CN(CCc2ccc(S(N)(=O)=O)cc2)C(=O)c2ccc(-c3cssc3=S)cc2)cc1 | – | – | – | – | – | – | – | – | – | – | – | – | – | –
32.9 | 36.6 | 7450 | 919 | > 10000 | NS(=O)(=O)c1ccc(CCN(Cc2ccc([N+](=O)[O-])cc2)C(=O)c2ccc(-c3cssc3=S)cc2)cc1 | – | – | – | – | – | – | – | – | – | – | – | – | – | –
12.9 | 19.1 | 7700 | 3660 | 1040 | NS(=O)(=O)c1ccc(CCN(Cc2ccc(Br)cc2)C(=O)c2ccc(-c3cssc3=S)cc2)cc1 | – | – | – | – | – | – | – | – | – | – | – | – | – | –
8.8 | 40.3 | > 10000 | 4830 | 46.2 | N#Cc1ccc(CN(CCc2ccc(S(N)(=O)=O)cc2)C(=O)c2ccc(-c3cssc3=S)cc2)cc1 | – | – | – | – | – | – | – | – | – | – | – | – | – | –
9.7 | 43 | – | 480 | 4340 | NS(=O)(=O)c1ccc(CCN(Cc2ccccc2)C(=O)c2ccc(-c3cssc3=S)cc2)cc1 | – | – | – | – | – | – | – | – | – | – | – | – | – | –
76.4 | 50.3 | 2210 | 589 | 1590 | COc1ccc(CN(CCc2ccc(S(N)(=O)=O)cc2)C(=O)c2ccc(-c3cssc3=S)cc2)cc1 | – | – | – | – | – | – | – | – | – | – | – | – | – | –
9.8 | 24 | 5510 | 2970 | 430 | NS(=O)(=O)c1ccc(CCN(Cc2ccc(Cl)cc2)C(=O)c2ccc(-c3cssc3=S)cc2)cc1 | – | – | – | – | – | – | – | – | – | – | – | – | – | –
7.7 | 4.1 | 6700 | 2950 | 4090 | COc1cc([N+](=O)[O-])ccc1CN(CCc1ccc(S(N)(=O)=O)cc1)C(=O)c1ccc(-c2cssc2=S)cc1 | Non-Toxic | – | Non-Toxic | – | Active | Non-Toxic | 4.3 | 7.9 | Dde | – | – | – | – | Dde
